Assays:
Assay type in all cases: functional
Coptotermes formosanus [1] = assay: Termiticidal activity against Coptotermes formosanus placed on 0.001 % wt/wt compound treated filter paper assessed as termite mortality measured 17 days post compound exposure
In short: (§1)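 Treated filter paper disks moistened with 100 µL water; 20 C. formosanus workers (third instar or greater) plus 1 soldier per dish from field colonies kept on spruce, ca. 100% RH, 26.6 °C. Daily mortality scored for 3 weeks; cumulative percent mortality from four replicates, each a different colony; water-only controls; ANOVA, protected Fisher LSD (P < 0.05) after arcsine square-root transform.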

Coptotermes formosanus [2] = assay: Termiticidal activity against Coptotermes formosanus placed on 0.01 % wt/wt compound treated filter paper assessed as termite mortality measured 17 days post compound exposure; in short: as §1
Coptotermes formosanus [3] = assay: Termiticidal activity against Coptotermes formosanus placed on 0.05 % wt/wt compound treated filter paper assessed as termite mortality measured 17 days post compound exposure; in short: as §1
Coptotermes formosanus [4] = assay: Termiticidal activity against Coptotermes formosanus placed on 0.1 % wt/wt compound treated filter paper assessed as termite mortality measured 17 days post compound exposure; in short: as §1
Coptotermes formosanus [5] = assay: Termiticidal activity against Coptotermes formosanus placed on 0.5 % wt/wt compound treated filter paper assessed as termite mortality measured 17 days post compound exposure; in short: as §1
Coptotermes formosanus [6] = assay: Termiticidal activity against Coptotermes formosanus placed on 0.001 % wt/wt compound treated filter paper assessed as termite mortality measured 13 days post compound exposure; in short: as §1
Coptotermes formosanus [7] = assay: Termiticidal activity against Coptotermes formosanus placed on 0.01 % wt/wt compound treated filter paper assessed as termite mortality measured 13 days post compound exposure; in short: as §1
Coptotermes formosanus [8] = assay: Termiticidal activity against Coptotermes formosanus placed on 0.05 % wt/wt compound treated filter paper assessed as termite mortality measured 13 days post compound exposure; in short: as §1
Coptotermes formosanus [9] = assay: Termiticidal activity against Coptotermes formosanus placed on 0.1 % wt/wt compound treated filter paper assessed as termite mortality measured 13 days post compound exposure; in short: as §1
Coptotermes formosanus [10] = assay: Termiticidal activity against Coptotermes formosanus placed on 0.5 % wt/wt compound treated filter paper assessed as termite mortality measured 13 days post compound exposure; in short: as §1
Coptotermes formosanus [11] = assay: Termiticidal activity against Coptotermes formosanus placed on 0.001 % wt/wt compound treated filter paper assessed as termite mortality measured 11 days post compound exposure; in short: as §1
Coptotermes formosanus [12] = assay: Termiticidal activity against Coptotermes formosanus placed on 0.01 % wt/wt compound treated filter paper assessed as termite mortality measured 11 days post compound exposure; in short: as §1
Coptotermes formosanus [13] = assay: Termiticidal activity against Coptotermes formosanus placed on 0.05 % wt/wt compound treated filter paper assessed as termite mortality measured 11 days post compound exposure; in short: as §1
Coptotermes formosanus [14] = assay: Termiticidal activity against Coptotermes formosanus placed on 0.1 % wt/wt compound treated filter paper assessed as termite mortality measured 11 days post compound exposure; in short: as §1
Coptotermes formosanus [15] = assay: Termiticidal activity against Coptotermes formosanus placed on 0.001 % wt/wt compound treated filter paper assessed as termite mortality measured 9 days post compound exposure; in short: as §1
Coptotermes formosanus [16] = assay: Termiticidal activity against Coptotermes formosanus placed on 0.01 % wt/wt compound treated filter paper assessed as termite mortality measured 9 days post compound exposure; in short: as §1
Coptotermes formosanus [17] = assay: Termiticidal activity against Coptotermes formosanus placed on 0.05 % wt/wt compound treated filter paper assessed as termite mortality measured 9 days post compound exposure; in short: as §1
Coptotermes formosanus [18] = assay: Termiticidal activity against Coptotermes formosanus placed on 0.1 % wt/wt compound treated filter paper assessed as termite mortality measured 9 days post compound exposure; in short: as §1
Coptotermes formosanus [19] = assay: Termiticidal activity against Coptotermes formosanus placed on 0.5 % wt/wt compound treated filter paper assessed as termite mortality measured 9 days post compound exposure; in short: as §1
Coptotermes formosanus [20] = assay: Termiticidal activity against Coptotermes formosanus placed on 0.001 % wt/wt compound treated filter paper assessed as termite mortality measured 6 days post compound exposure; in short: as §1
Coptotermes formosanus [21] = assay: Termiticidal activity against Coptotermes formosanus placed on 0.01 % wt/wt compound treated filter paper assessed as termite mortality measured 6 days post compound exposure; in short: as §1
Coptotermes formosanus [22] = assay: Termiticidal activity against Coptotermes formosanus placed on 0.05 % wt/wt compound treated filter paper assessed as termite mortality measured 6 days post compound exposure; in short: as §1
Coptotermes formosanus [23] = assay: Termiticidal activity against Coptotermes formosanus placed on 0.1 % wt/wt compound treated filter paper assessed as termite mortality measured 6 days post compound exposure; in short: as §1
Coptotermes formosanus [24] = assay: Termiticidal activity against Coptotermes formosanus placed on 0.5 % wt/wt compound treated filter paper assessed as termite mortality measured 6 days post compound exposure; in short: as §1
Coptotermes formosanus [25] = assay: Termiticidal activity against Coptotermes formosanus placed on 1 % wt/wt compound treated filter paper assessed as termite mortality measured 21 days post compound exposure
Coptotermes formosanus [26] = assay: Termiticidal activity against Coptotermes formosanus placed on 1 % wt/wt compound treated filter paper assessed as termite mortality measured 11 days post compound exposure
Coptotermes formosanus [27] = assay: Termiticidal activity against Coptotermes formosanus placed on 1 % wt/wt compound treated filter paper assessed as termite mortality measured 3 days post compound exposure
Coptotermes formosanus [28] = assay: Termiticidal activity against Coptotermes formosanus placed on 0.5 % wt/wt compound treated filter paper assessed as termite mortality measured 21 days post compound exposure; in short: as §1
Coptotermes formosanus [29] = assay: Termiticidal activity against Coptotermes formosanus placed on 0.5 % wt/wt compound treated filter paper assessed as termite mortality measured 11 days post compound exposure; in short: as §1
Coptotermes formosanus [30] = assay: Antifeedant activity against Coptotermes formosanus placed on 0.5 % wt/wt compound treated filter paper assessed as filter paper consumption measured 21 days post compound exposure (reference value: 78.2 +/- 26.7 mg)
Coptotermes formosanus [31] = assay: Antifeedant activity against Coptotermes formosanus placed on 1 % wt/wt compound treated filter paper assessed as filter paper consumption measured 21 days post compound exposure (reference value: 85 +/- 15.1 mg)
Coptotermes formosanus [32] = assay: Termiticidal activity against Coptotermes formosanus placed on 0.001 % wt/wt compound treated filter paper assessed as termite mortality measured 21 days post compound exposure; in short: as §1
Coptotermes formosanus [33] = assay: Termiticidal activity against Coptotermes formosanus placed on 0.01 % wt/wt compound treated filter paper assessed as termite mortality measured 21 days post compound exposure; in short: as §1
Coptotermes formosanus [34] = assay: Termiticidal activity against Coptotermes formosanus placed on 0.05 % wt/wt compound treated filter paper assessed as termite mortality measured 21 days post compound exposure; in short: as §1
Coptotermes formosanus [35] = assay: Termiticidal activity against Coptotermes formosanus placed on 0.1 % wt/wt compound treated filter paper assessed as termite mortality measured 21 days post compound exposure; in short: as §1
Coptotermes formosanus [36] = assay: Antifeedant activity against Coptotermes formosanus placed on 0.001 % wt/wt compound treated filter paper assessed as filter paper consumption measured 21 days post compound exposure (reference value: 78.2 +/- 26.7 mg)
Coptotermes formosanus [37] = assay: Antifeedant activity against Coptotermes formosanus placed on 0.01 % wt/wt compound treated filter paper assessed as filter paper consumption measured 21 days post compound exposure (reference value: 78.2 +/- 26.7 mg)
Coptotermes formosanus [38] = assay: Antifeedant activity against Coptotermes formosanus placed on 0.05 % wt/wt compound treated filter paper assessed as filter paper consumption measured 21 days post compound exposure (reference value: 78.2 +/- 26.7 mg)
Coptotermes formosanus [39] = assay: Antifeedant activity against Coptotermes formosanus placed on 0.1 % wt/wt compound treated filter paper assessed as filter paper consumption measured 21 days post compound exposure (reference value: 78.2 +/- 26.7 mg)

COC1=C(OC)C(=O)C(CC=C(C)C)=C(C)C1=O [Coenzyme Q1]
98.1 mg: Activity (Coptotermes formosanus [38])
98.5 mg: Activity (Coptotermes formosanus [36])
10%: mortality (Coptotermes formosanus [28])
0%: mortality (Coptotermes formosanus [8]) | mortality (Coptotermes formosanus [9]) | mortality (Coptotermes formosanus [13]) | mortality (Coptotermes formosanus [14]) | mortality (Coptotermes formosanus [17]) | mortality (Coptotermes formosanus [18]) | mortality (Coptotermes formosanus [22]) | mortality (Coptotermes formosanus [23])
70%: mortality (Coptotermes formosanus [27])
3.3%: mortality (Coptotermes formosanus [1]) | mortality (Coptotermes formosanus [6]) | mortality (Coptotermes formosanus [11]) | mortality (Coptotermes formosanus [15]) | mortality (Coptotermes formosanus [19]) | mortality (Coptotermes formosanus [20]) | mortality (Coptotermes formosanus [24]) | mortality (Coptotermes formosanus [29]) | mortality (Coptotermes formosanus [32])
100%: mortality (Coptotermes formosanus [25]) | mortality (Coptotermes formosanus [26])
95.8 mg: Activity (Coptotermes formosanus [30])
77.3 mg: Activity (Coptotermes formosanus [37])
101.6 mg: Activity (Coptotermes formosanus [39])
16.9 mg: Activity (Coptotermes formosanus [31])
8.3%: mortality (Coptotermes formosanus [4]) | mortality (Coptotermes formosanus [5]) | mortality (Coptotermes formosanus [35])
5%: mortality (Coptotermes formosanus [2]) | mortality (Coptotermes formosanus [3]) | mortality (Coptotermes formosanus [7]) | mortality (Coptotermes formosanus [10]) | mortality (Coptotermes formosanus [12]) | mortality (Coptotermes formosanus [16]) | mortality (Coptotermes formosanus [21]) | mortality (Coptotermes formosanus [33]) | mortality (Coptotermes formosanus [34])

Reference: ChEMBL document CHEMBL3045504, “Activity of 1,4-benzoquinones against formosan subterranean termites (Coptotermes formosanus)” (2008)
